According to ChEMBL document CHEMBL1133453, “Further studies on nociceptin-related peptides: discovery of a new chemical template with antagonist activity on the nociceptin receptor” (J Med Chem, 2000):
Calls of active or inactive are those of the source. No cut-off for these calls is given here. Numbered stars: 1 amine (or outer) side, 2 acyl side, 3 side chain; on linkers, the order of the positions; unused ones are H or OH. Square brackets hold non-standard residues; d marks the D form. Peptide text beside a SMILES is read from it. X5 = N[C@@H](Cc1ccc(O)cc1)CN(CC(=O)[*:2])[*:1]; X1 = CC(C)C[C@H](N)CN(CC(=O)[*:2])[*:1]; Nphe = O=C(O)CNCc1ccccc1

Columns and labels:
Nociceptin receptor [1] = target: T1, Nociceptin receptor (Mus musculus, UniProt P35377); assay: Affinity to nociceptin receptors on mouse forebrain membranes by [3H]NC-NH2 displacement.
In short: (§1)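 Forebrain membranes from male Swiss mice (25-30 g), homogenized in 50 mM Tris HCl, 2 mM EDTA, 100 µM PMSF, pH 7.4, then preincubated 30 min at 37 °C. Bound ligand separated by GF/C filtration. Ki obtained by nonlinear least-squares fitting.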

Mus musculus [2] = organism: Mus musculus; assay: Potency (Emax) at 10 uM against electrically evoked contraction (twitch response) in mouse vas deferens; Slight effect (50% inhibition was detected at 10 uM); assay type: functional, organism-based
In short: (§2)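 Mouse vas deferens held in Mg2+-free Krebs at 33 °C under 0.3 g resting tension. Field stimulation through platinum electrodes with supramaximal 1-ms pulses at 0.1 Hz, twitches recorded isotonically. After about 2 h equilibration, cumulative concentration-response curves built in 0.5 log steps up to 10 µM. pEC50 taken as the concentration giving half-maximal effect. Mean of at least 3 experiments.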

Mus musculus [3] = organism: Mus musculus; assay: Compound was tested for agonistic activity against electrically evoked contraction (twitch response) in mouse vas deferens; Slight effect (50% inhibition was detected at 10 uM); assay type: functional, organism-based; conditions: filed as partial agonist; in short: as §2
Mus musculus [4] = organism: Mus musculus; assay: Compound was tested for the antagonistic activity on mouse vas deferens using NC(1-13)NH2 as agonist; assay type: functional
In short: (§3)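 Electrically stimulated mouse vas deferens (Mg2+-free Krebs, 33 °C, 0.1 Hz, 1-ms pulses). Antagonist at 10 µM added 15 min before a cumulative NC(1-13)NH2 concentration-response curve. pKB calculated with the Gaddum-Schild equation, assuming a slope of 1, from the concentration ratio. Mean of at least 3 experiments, with 95% confidence limits.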

Mus musculus [5] = organism: Mus musculus; assay: Compound was tested for the antagonistic activity on mouse vas deferens using NC(1-13)NH2 as agonist; NA means Inactive up to 10 uM; assay type: functional, organism-based; in short: as §3
Nociceptin receptor [6] = target: T1, Nociceptin receptor; assay: Binding affinity towards Orphanin FQ receptor on mouse forebrain membranes was determined using [3H]-NC-NH2 as radioligand; set-up: species or system Membrane
In short: as §1, with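 “°C. Competition against 0.5 nM [3H]NC-NH2 using 200 µg protein per assay, run in duplicate, 120 min at 25 °C.” for “°C.”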

Mus musculus [7] = organism: Mus musculus; assay: Compound was tested for agonistic activity against electrically evoked contraction (twitch response) in mouse vas deferens; NA means Inactive up to 10 uM; assay type: functional, organism-based; in short: as §2
Mus musculus [8] = organism: Mus musculus; assay: Potency (Emax) against electrically evoked contraction (twitch response) in mouse vas deferens; NA means Inactive up to 10 uM; assay type: functional, organism-based; in short: as §2

T1 sequence (P35377 whole entry): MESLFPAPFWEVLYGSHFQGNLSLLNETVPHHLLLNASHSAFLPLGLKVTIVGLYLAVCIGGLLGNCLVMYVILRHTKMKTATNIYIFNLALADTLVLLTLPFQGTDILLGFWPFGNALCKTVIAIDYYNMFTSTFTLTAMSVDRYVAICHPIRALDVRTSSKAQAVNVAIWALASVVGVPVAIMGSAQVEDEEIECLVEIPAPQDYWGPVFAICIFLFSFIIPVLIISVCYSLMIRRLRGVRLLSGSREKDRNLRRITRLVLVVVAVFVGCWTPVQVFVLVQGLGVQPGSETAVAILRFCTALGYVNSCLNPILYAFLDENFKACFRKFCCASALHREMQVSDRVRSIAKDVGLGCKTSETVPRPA

| SMILES | Ki (Nociceptin receptor [1]) [nM] | Emax (Mus musculus [2]) | Log EC50 (Mus musculus [3]) | pKB (Mus musculus [4]) | pKB (Mus musculus [5]) | Ki (Nociceptin receptor [6]) [nM] | Log EC50 (Mus musculus [7]) | Emax (Mus musculus [8]) |
| --- | --- | --- | --- | --- | --- | --- | --- | --- |
| C[C@H](NC(=O)CNC(=O)[C@@H](NC(=O)[C@H](Cc1ccccc1)NC(=O)CNC(=O)CNC[C@@H](N)Cc1ccc(O)cc1)[C@@H](C)O)C(=O)N[C@@H](CCCN=C(N)N)C(=O)N[C@@H](CCCCN)C(=O)N[C@@H](CO)C(=O)N[C@@H](C)C(=O)N[C@@H](CCCN=C(N)N)C(=O)N[C@@H](CCCCN)C(N)=O (H-[X5]GFTGARKSARK-NH2) | 100 | Partially active | Partial agonist | 5.7 | – | – | – | – |
| C[C@H](NC(=O)CNC(=O)[C@@H](NC(=O)[C@H](Cc1ccccc1)NC(=O)CNC(=O)CNC(=O)CNCc1ccccc1)[C@@H](C)O)C(=O)N[C@@H](CCCN=C(N)N)C(=O)N[C@@H](CCCCN)C(N)=O (H-[Nphe]GGFTGARK-NH2) | – | – | – | – | inactive | > 10000 | inactive | inactive |
| CC(C)C[C@H](N)CNCC(=O)NCC(=O)N[C@@H](Cc1ccccc1)C(=O)N[C@H](C(=O)NCC(=O)N[C@@H](C)C(=O)N[C@@H](CCCN=C(N)N)C(=O)N[C@@H](CCCCN)C(=O)N[C@@H](CO)C(=O)N[C@@H](C)C(=O)N[C@@H](CCCN=C(N)N)C(=O)N[C@@H](CCCCN)C(N)=O)[C@@H](C)O (H-[X1]GFTGARKSARK-NH2) | 15.8 | Partially active | Partial agonist | 5.4 | – | – | – | – |
